Measurements published in ChEMBL document CHEMBL3588757, “Structure-based design, synthesis and biological testing of piperazine-linked bis-epipodophyllotoxin etoposide analogs” (Bioorg Med Chem, 2015).

Key:
Assay type in all cases: functional
NCI-H460 = assay: Cytotoxicity against human NCI-H460 cells assessed as cell growth at 0.05 uM by SRB assay; conditions: read-out: Activity
PC-3 [1] = assay: Cytotoxicity against human PC3 cells by SRB assay
In short: (§1)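 NCI-60 panel screen; 5-dose testing giving GI50 per cell line, plus a single 10 µM one-dose test. Method details not given beyond the NCI screen.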

LOX IMVI = assay: Cytotoxicity against human LOXIMVI cells by SRB assay; in short: as §1
786-0 = assay: Cytotoxicity against human 786-0 cells assessed as cell growth at 0.005 uM by SRB assay; conditions: read-out: Activity
OVCAR-3 = assay: Cytotoxicity against human OVCAR3 cells assessed as cell growth at 50 uM by SRB assay; conditions: read-out: Activity
SR = assay: Cytotoxicity against human SR cells by SRB assay; in short: as §1
NCI-H522 [2] = assay: Cytotoxicity against human NCI-H522 cells assessed as cell growth at 0.005 uM by SRB assay; conditions: read-out: Activity
NCI-H522 [3] = assay: Cytotoxicity against human NCI-H522 cells by SRB assay; in short: as §1
HOP-92 = assay: Cytotoxicity against human HOP92 cells assessed as cell growth at 0.05 uM by SRB assay; conditions: read-out: Activity
In short: (§2)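 Measured in the NCI-60 human tumour cell line panel using five-dose testing. Growth was recorded at each dose for each cell line, and a GI50 was derived for each line.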

CAKI-1 = assay: Cytotoxicity against human Caki1 cells assessed as cell growth at 50 uM by SRB assay; conditions: read-out: Activity
SK-MEL-2 = assay: Cytotoxicity against human SK-MEL-2 cells by SRB assay; in short: as §1
[4] = Cytotoxicity against human NCI-ADR-RES cells assessed as cell growth at 0.05 uM by SRB assay; conditions: read-out: Activity
SW-620 [5] = assay: Cytotoxicity against human SW620 cells assessed as cell growth at 0.5 uM by SRB assay; conditions: read-out: Activity
OVCAR-4 = assay: Cytotoxicity against human OVCAR4 cells assessed as cell growth at 0.05 uM by SRB assay; conditions: read-out: Activity
MDA-MB-231 [6] = assay: Cytotoxicity against human MDA-MB-231/ATCC cells assessed as cell growth at 0.005 uM by SRB assay; conditions: read-out: Activity
SNB-75 = assay: Cytotoxicity against human SNB75 cells by SRB assay; in short: as §1
HCC 2998 = assay: Cytotoxicity against human HCC2998 cells assessed as cell growth at 0.005 uM by SRB assay; conditions: read-out: Activity; in short: as §2
[7] = Cytotoxicity against human Hs578T cells assessed as cell growth at 0.05 uM by SRB assay; conditions: Hs-578T, read-out: Activity; in short: as §2
HCT-116 = assay: Cytotoxicity against human HCT116 cells assessed as cell growth at 0.05 uM by SRB assay; conditions: read-out: Activity; in short: as §2
ACHN = assay: Cytotoxicity against human ACHN cells assessed as cell growth at 0.005 uM by SRB assay; conditions: read-out: Activity
RXF 393 [8] = assay: Cytotoxicity against human RXF393 cells assessed as cell growth at 50 uM by SRB assay; conditions: read-out: Activity
A498 = assay: Cytotoxicity against human A498 cells assessed as cell growth at 0.005 uM by SRB assay; conditions: read-out: Activity
SF-539 = assay: Cytotoxicity against human SF539 cells assessed as cell growth at 0.005 uM by SRB assay; conditions: read-out: Activity
RXF 393 [9] = assay: Cytotoxicity against human RXF393 cells by SRB assay; in short: as §1
RPMI-8226 = assay: Cytotoxicity against human RPMI8226 cells assessed as cell growth at 50 uM by SRB assay; conditions: read-out: Activity
SW-620 [10] = assay: Cytotoxicity against human SW620 cells by SRB assay; in short: as §1
PC-3 [11] = assay: Cytotoxicity against human PC3 cells assessed as cell growth at 0.005 uM by SRB assay; conditions: read-out: Activity
U-251 = assay: Cytotoxicity against human U251 cells assessed as cell growth at 50 uM by SRB assay; conditions: read-out: Activity
DU-145 = assay: Cytotoxicity against human DU145 cells by SRB assay; in short: as §2
KM12 = assay: Cytotoxicity against human KM12 cells assessed as cell growth at 0.5 uM by SRB assay; conditions: read-out: Activity
SK-MEL-28 = assay: Cytotoxicity against human SK-MEL-28 cells assessed as cell growth at 0.05 uM by SRB assay; conditions: read-out: Activity
PC-3 [12] = assay: Cytotoxicity against human PC3 cells assessed as cell growth at 0.5 uM by SRB assay; conditions: read-out: Activity
SN12C = assay: Cytotoxicity against human SN12C cells assessed as cell growth at 0.5 uM by SRB assay; conditions: read-out: Activity
NCI-H23 = assay: Cytotoxicity against human NCI-H23 cells assessed as cell growth at 50 uM by SRB assay; conditions: read-out: Activity
COLO 205 = assay: Cytotoxicity against human COLO205 cells by SRB assay
MDA-MB-231 [13] = assay: Cytotoxicity against human MDA-MB-231/ATCC cells by SRB assay; in short: as §1
SNB-19 = assay: Cytotoxicity against human SNB19 cells assessed as cell growth at 5 uM by SRB assay; conditions: read-out: Activity
SF-295 = assay: Cytotoxicity against human SF295 cells assessed as cell growth at 0.05 uM by SRB assay; conditions: read-out: Activity
[14] = read-out: LC50 (the source's name)
[15] = read-out: pLC50 (the source's name) (converted)

COc1cc([C@@H]2c3cc4c(cc3[C@@H](NC(=O)CN3CCN(CCCCCCN5CCN(CC(=O)N[C@@H]6c7cc8c(cc7[C@@H](c7cc(OC)c(O)c(OC)c7)[C@H]7C(=O)OC[C@@H]76)OCO8)CC5)CC3)[C@H]3COC(=O)[C@H]23)OCO4)cc(OC)c1O gave a growth at 0.05 µM (NCI-H460) of 89%, a GI50 (PC-3 [1]; read-out: GI50) of 6.87 µM and a CC50 (PC-3 [1]; [14]) greater than 50 µM. The TGI (PC-3 [1]; read-out: TGI) was greater than 50 µM, the GI50 (PC-3 [1]; read-out: pGI50 (converted)) was 6.92 µM and the CC50 (PC-3 [1]; [15]) was greater than 50.1 µM. For the same molecule, the TGI (PC-3 [1]; read-out: pTGI (converted)) was greater than 50.1 µM, the GI50 (LOX IMVI; read-out: GI50) was 0.966 µM and the CC50 (LOX IMVI; [14]) was greater than 50 µM. It also gave a TGI (LOX IMVI; read-out: TGI) of 28 µM, a GI50 (LOX IMVI; read-out: pGI50 (converted)) of 0.977 µM and a CC50 (LOX IMVI; [15]) greater than 50.1 µM. The TGI (LOX IMVI; read-out: pTGI (converted)) was 28.2 µM, the growth at 0.005 µM (786-0) was 89% and the growth at 50 µM (OVCAR-3) was 11%. The GI50 (SR; read-out: GI50) was 0.106 µM, the CC50 (SR; [14]) was greater than 50 µM and the TGI (SR; read-out: TGI) was greater than 50 µM. It also gave a GI50 (SR; read-out: pGI50 (converted)) of 0.105 µM, a CC50 (SR; [15]) greater than 50.1 µM and a TGI (SR; read-out: pTGI (converted)) greater than 50.1 µM. For the same molecule, the growth at 0.005 µM (NCI-H522 [2]) was 99%, the GI50 (NCI-H522 [3]; read-out: GI50) was 5.13 µM and the CC50 (NCI-H522 [3]; [14]) was greater than 50 µM. It also gave a TGI (NCI-H522 [3]; read-out: TGI) of 28.8 µM, a GI50 (NCI-H522 [3]; read-out: pGI50 (converted)) of 5.13 µM and a CC50 (NCI-H522 [3]; [15]) greater than 50.1 µM. The TGI (NCI-H522 [3]; read-out: pTGI (converted)) was 28.8 µM, the growth at 0.05 µM (HOP-92) was 82% and the growth at 50 µM (CAKI-1) was 57%. For the same molecule, the GI50 (SK-MEL-2; read-out: GI50) was 11.3 µM, the CC50 (SK-MEL-2; [14]) was greater than 50 µM and the TGI (SK-MEL-2; read-out: TGI) was 35.5 µM. For the same molecule, the GI50 (SK-MEL-2; read-out: pGI50 (converted)) was 11.2 µM, the CC50 (SK-MEL-2; [15]) was greater than 50.1 µM and the TGI (SK-MEL-2; read-out: pTGI (converted)) was 35.5 µM. It also gave a growth at 0.05 µM [4] of 103%, a growth at 0.5 µM (SW-620 [5]) of 63% and a growth at 0.05 µM (OVCAR-4) of 89%. The growth at 0.005 µM (MDA-MB-231 [6]) was 103%, the GI50 (SNB-75; read-out: GI50) was 0.957 µM and the CC50 (SNB-75; [14]) was greater than 50 µM. The TGI (SNB-75; read-out: TGI) was 12.8 µM, the GI50 (SNB-75; read-out: pGI50 (converted)) was 0.955 µM and the CC50 (SNB-75; [15]) was greater than 50.1 µM. It also gave a TGI (SNB-75; read-out: pTGI (converted)) of 12.9 µM, a growth at 0.005 µM (HCC 2998) of 104% and a growth at 0.05 µM [7] of 90%. It also gave a growth at 0.05 µM (HCT-116) of 98%, a growth at 0.005 µM (ACHN) of 94% and a growth at 50 µM (RXF 393 [8]) of 7%. It also gave a growth at 0.005 µM (A498) of 82%, a growth at 0.005 µM (SF-539) of 94% and a GI50 (RXF 393 [9]; read-out: GI50) of 9.33 µM. It also gave a CC50 (RXF 393 [9]; [14]) greater than 50 µM, a TGI (RXF 393 [9]; read-out: TGI) greater than 50 µM and a GI50 (RXF 393 [9]; read-out: pGI50 (converted)) of 9.33 µM. It also gave a CC50 (RXF 393 [9]; [15]) greater than 50.1 µM, a TGI (RXF 393 [9]; read-out: pTGI (converted)) greater than 50.1 µM and a growth at 50 µM (RPMI-8226) of -13%. The GI50 (SW-620 [10]; read-out: GI50) was 1.6 µM, the CC50 (SW-620 [10]; [14]) was greater than 50 µM and the TGI (SW-620 [10]; read-out: TGI) was greater than 50 µM. The GI50 (SW-620 [10]; read-out: pGI50 (converted)) was 1.58 µM, the CC50 (SW-620 [10]; [15]) was greater than 50.1 µM and the TGI (SW-620 [10]; read-out: pTGI (converted)) was greater than 50.1 µM. The growth at 0.005 µM (PC-3 [11]) was 93%, the growth at 50 µM (U-251) was -10% and the GI50 (DU-145; read-out: GI50) was 1.66 µM. The CC50 (DU-145; [14]) was greater than 50 µM, the TGI (DU-145; read-out: TGI) was greater than 50 µM and the GI50 (DU-145; read-out: pGI50 (converted)) was 1.66 µM. It also gave a CC50 (DU-145; [15]) greater than 50.1 µM, a TGI (DU-145; read-out: pTGI (converted)) greater than 50.1 µM and a growth at 0.5 µM (KM12) of 81%. It also gave a growth at 0.05 µM (SK-MEL-28) of 106%, a growth at 0.5 µM (PC-3 [12]) of 80% and a growth at 0.5 µM (SN12C) of 78%. It also gave a growth at 50 µM (NCI-H23) of -6%, a GI50 (COLO 205; read-out: GI50) of 5.79 µM and a CC50 (COLO 205; [14]) greater than 50 µM. It also gave a TGI (COLO 205; read-out: TGI) of 44.7 µM, a GI50 (COLO 205; read-out: pGI50 (converted)) of 5.75 µM and a CC50 (COLO 205; [15]) greater than 50.1 µM. It also gave a TGI (COLO 205; read-out: pTGI (converted)) of 44.7 µM, a GI50 (MDA-MB-231 [13]; read-out: GI50) of 13.6 µM and a CC50 (MDA-MB-231 [13]; [14]) greater than 50 µM. The TGI (MDA-MB-231 [13]; read-out: TGI) was greater than 50 µM, the GI50 (MDA-MB-231 [13]; read-out: pGI50 (converted)) was 13.5 µM and the CC50 (MDA-MB-231 [13]; [15]) was greater than 50.1 µM. For the same molecule, the TGI (MDA-MB-231 [13]; read-out: pTGI (converted)) was greater than 50.1 µM, the growth at 5 µM (SNB-19) was 15% and the growth at 0.05 µM (SF-295) was 93%.
